Tests used:
[1] = system: diabetic NSG RIP-DTR mice engrafted with human islets; assay: Body weight of human islet-engrafted mice; format: in vivo, mouse; settings: 50, 150, 500 µg/kg sc twice daily
Procedure, shortened: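 Male NSG RIP-DTR mice, 8–12 weeks old, made diabetic by diphtheria toxin ablation of mouse beta cells and engrafted with a marginal mass of human islets from a single donor. Randomized into four groups: vehicle or test compound at 50, 150 or 500 µg/kg/injection, given sc twice daily until removal of the graft-bearing kidney at ~4 weeks post-transplant. Body weights followed over the study.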

[2] = system: diabetic NSG RIP-DTR mice engrafted with human islets; format: in vivo, mouse; settings: Donor 5 study; low dose 50 µg/kg sc twice daily
[3] = system: human beta and alpha cells in islet grafts; assay: Total beta- and alpha-cell counts in human islet grafts; format: in vivo; settings: Donor 5 study
Procedure, shortened: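 After twice-daily sc dosing, the graft-bearing kidney was removed. For the Donor 5 study, grafts were recovered on day 21. Whole-section images were taken from the outer graft edge with a motorized-stage fluorescence microscope and stitched, and total insulin+ and glucagon+ cells were counted.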

[4] = system: human islets engrafted in NSG RIP-DTR mice; assay: Plasma human insulin; format: in vivo, mouse; settings: 2 weeks post-transplant
[5] = system: INS-1 rat pancreatic beta-cell line; settings: in vitro; cited from earlier work
patients with T2D = settings: cited from earlier work
[6] = system: diabetic NSG RIP-DTR mice engrafted with human islets; assay: Glucose tolerance test; format: in vivo, mouse; settings: for GTT vs controls: Donor 3 study
Procedure, shortened: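 Human islet-engrafted diabetic NSG RIP-DTR mice on twice-daily sc vehicle or test compound were fasted 5–6 hours. Glucose (2.0 g/kg body weight) was injected ip, and blood glucose was measured afterwards.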

[7] = system: human beta cells in islet grafts; assay: TUNEL assay of human beta-cell apoptosis in recovered islet grafts; format: in vivo
Procedure, shortened: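 Recovered human islet grafts were taken on days 29, 32 and 21 for the Donor 3, 4 and 5 studies, at the end of twice-daily sc dosing. Sections were co-stained for insulin and TUNEL-labelled following the kit instructions. Cells were visualized by fluorescence microscopy and counted, and results expressed as percent TUNEL-positive beta cells.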

[8] = high dose 500 µg/kg sc twice daily
[9] = low dose 50 µg/kg sc twice daily, n=3 or 4
[10] = medium dose 150 µg/kg sc twice daily

Substance: lixisenatide
- body weight change between transplant and nephrectomy ([1]; Donor 1 study): all mice lost significant weight between the time of transplant and nephrectomy, except the medium-dose group
- body weight change between transplant and nephrectomy ([1]; Donor 3 and 4 studies): no significant change in body weight
- blood glucose [2]: ~ 400 mg/dL
- numbers of alpha cells in islet graft relative to control group [3, 8]: approximately threefold higher
- numbers of beta cells in islet graft relative to control group [3, 8]: approximately threefold higher
- alpha-cell counts in islet graft relative to control group [3, 9]: approximately twofold higher
- beta-cell counts in islet graft relative to control group [3, 9]: approximately twofold higher
- numbers of alpha cells in islet graft relative to control group [3, 10]: approximately threefold higher
- numbers of beta cells in islet graft relative to control group [3, 10]: approximately threefold higher
- stimulation index (ratio of stimulated to fasting human insulin) vs control ([4]; high dose 500 µg/kg, Donor 3 and 4 studies): significantly increased compared to controls
- stimulation index (ratio of stimulated to fasting human insulin) vs control ([4]; medium dose 150 µg/kg, Donor 1, 3 and 4 studies): significantly increased compared to controls
- lipid- and cytokine-induced apoptosis [5]: protect against lipid- and cytokine-induced apoptosis
- reduction in postprandial plasma glucose vs placebo (patients with T2D; T2D patients insufficiently controlled on metformin): significantly greater reduction in postprandial plasma glucose
- glycemic control (postprandial and fasting glucose levels) (patients with T2D; patients with T2D, once-daily administration): improved glycemic control by decreasing both postprandial and fasting glucose levels
- GTT vs controls ([6]; high dose 500 µg/kg (P<0.05)): significant differences from controls
- GTT vs controls ([6]; medium dose 150 µg/kg (P<0.01)): significant differences from controls
- GTT vs control group ([6]; Donor 4 study, low dose 50 µg/kg (P<0.05)): significant differences from the control group
- average percent beta-cell apoptosis at the end of each study ([7]; TUNEL-positive beta cells, control and lixisenatide groups, Donors 3, 4, 5): < 1%
- beta-cell apoptosis (TUNEL) vs control ([7]; grafts recovered days 29, 32, 21 (Donors 3, 4, 5), all dose groups): no significant differences in beta-cell apoptosis

Source: paper PMC4548726 (Diabetes, Metabolic Syndrome and Obesity: Targets and …, 2015)
